# Data published in ChEMBL document CHEMBL1121528, “Synthesis and pharmacology of 8-amino-3-(cyclopropylmethyl)-1,2,3,4,5,6-hexahydro-cis-6,11-dimethyl-2,6-methano-3-benzazocine and related compounds” (1980).
# Active and inactive are the calls of the source. The calls are words filed in the database; no cut-off is given here.
# Columns and labels:
# Mus musculus [1] = assay: Effective dose required for its agonist activity in mouse by acetylcholine writhing test after sc administration; format: functional
# In short: (§1)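 Agonist (analgesic) screens: modified D'Amour-Smith tail-flick, phenylquinone-induced writhing, acetylcholine-induced writhing (mouse), and rat bradykinin test. Compounds given sc or po.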
# Rattus norvegicus [2] = assay: Analgesic dose required for its phenazocine antagonistic activity in rat after peroral administration; format: functional
# In short: (§2)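 Narcotic antagonist activity in rats by the Harris–Pierson tail-flick procedure against phenazocine, with compounds given orally. AD50 reported in mg/kg with 95% confidence limits, calculated as free base.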
# Rattus norvegicus [3] = assay: analgesic dose required for its phenazocine antagonistic activity in rat after peroral administration; I = inactive; format: functional, organism-based; in short: as §2
# Rattus norvegicus [4] = assay: Analgesic dose required for its narcotic activity in meperidine after sc administration; format: functional
# Rattus norvegicus [5] = assay: Analgesic dose required for its narcotic activity in morphine after sc administration; format: functional
# Rattus norvegicus [6] = assay: Analgesic dose required for its narcotic activity morphine after po administration; format: functional
# Rattus norvegicus [7] = assay: Effective dose required for its agonist activity in rat bradykinin test after po administration; format: functional; in short: as §1
# Rattus norvegicus [8] = assay: Analgesic dose required for its narcotic activity in meperidine after po administration; format: functional
# Rattus norvegicus [9] = assay: Effective dose required for its agonist activity in rat bradykinin test after sc administration; format: functional; in short: as §1
# Mus musculus [10] = assay: Effective dose required for its agonist activity in phenylquinone test after po administration; format: functional; in short: as §1
# Mus musculus [11] = assay: Effective dose required for its agonist activity in mouse by phenylquinone test after sc administration; format: functional; in short: as §1
# Rattus norvegicus [12] = assay: Effective dose required for its agonist activity in rat tail flick test after sc administration; I = inactive; format: functional, organism-based; in short: as §1
# Rattus norvegicus [13] = assay: Analgesic dose required for its narcotic activity in Phenazocine after sc administration; format: functional
# Rattus norvegicus [14] = assay: Analgesic dose required for its narcotic activity in Phenazocine after po administration; format: functional
# Rattus norvegicus [15] = assay: Analgesic dose required for its phenazocine antagonistic activity in rat after peroral administration; ? = Questionable activity; format: functional, organism-based; in short: as §2
# Rattus norvegicus [16] = species on record: Rattus norvegicus; assay: Analgesic dose required for its narcotic activity in morphine; format: functional
# Mus musculus [17] = assay: Effective dose required for its agonist activity in acetylcholine test after sc administration; format: functional; in short: as §1
# Mus musculus [18] = assay: Effective dose required for its agonist activity in acetylcholine test after po administration; format: functional; in short: as §1
# Rattus norvegicus [19] = assay: Effective dose required for its agonist activity in bradykinin test after sc administration; format: functional; in short: as §1
# Rattus norvegicus [20] = assay: Analgesic dose required for its narcotic activity morphine after peroral administration; format: functional
# Rattus norvegicus [21] = assay: Analgesic dose required for its narcotic activity in Phenazocine after peroral administration; format: functional
# Rattus norvegicus [22] = assay: Analgesic dose required for its narcotic activity in meperidine after peroral administration; format: functional
# Rattus norvegicus [23] = assay: Analgesic dose required for its phenazocine antagonistic activity in rat after peroral administration; I = inactive at 40; format: functional, organism-based; in short: as §2
# Rattus norvegicus [24] = species on record: Rattus norvegicus; assay: Tested for peroral analgesic dose required for its narcotic activity in meperidine; format: functional
# Mus musculus [25] = assay: Effective dose required for its agonist activity in Phenylquinone writhing test after sc administration; format: functional; in short: as §1
structure (smiles),measurement,setting,value
C[C@H]1C2Cc3ccc(N(C)C)cc3[C@@]1(C)CCN2CC1CC1,ED50,Mus musculus [1],0.79 mg/kg
C[C@H]1C2Cc3ccc(NCc4ccccc4)cc3[C@@]1(C)CCN2CC1CC1,AD50,Rattus norvegicus [2],1 mg/kg
C[C@H]1C2Cc3ccc(N)cc3[C@@]1(C)CCN2,ED50,Mus musculus [1],6.1 mg/kg
same,AD50,Rattus norvegicus [3],inactive
CC(C)=CCN1CC[C@]2(C)c3cc(O)ccc3C[C@H]1[C@H]2C [(+)-PENTAZOCINE],AD50,Rattus norvegicus [4],3.9 mg/kg
same,AD50,Rattus norvegicus [5],9 mg/kg
same,AD50,Rattus norvegicus [6],140 mg/kg
same,Protection,Rattus norvegicus [7],40 mg/kg
same,AD50,Rattus norvegicus [8],68 mg/kg
same,ED50,Rattus norvegicus [9],2.6 mg/kg
same,ED50,Mus musculus [10],95 mg/kg
same,ED50,Mus musculus [11],3.8 mg/kg
same,ED50,Rattus norvegicus [12],inactive
same,AD50,Rattus norvegicus [13],6.3 mg/kg
same,AD50,Rattus norvegicus [14],76 mg/kg
CCCNc1ccc2c(c1)[C@@]1(C)CCN(CC3CC3)C(C2)[C@@H]1C,AD50,Rattus norvegicus [15],Questionable activity
same,ED50,Mus musculus [1],1.2 mg/kg
C[C@H]1C2Cc3ccc(NCC4CC4)cc3[C@@]1(C)CCN2CC1CC1.Cl,AD50,Rattus norvegicus [2],8 mg/kg
same,ED50,Mus musculus [1],0.7 mg/kg
CNc1ccc2c(c1)[C@@]1(C)CCN(CC3CC3)C(C2)[C@@H]1C,AD50,Rattus norvegicus [2],1.35 mg/kg
same,ED50,Mus musculus [1],0.44 mg/kg
C[C@H]1C2Cc3ccc(N)cc3[C@@]1(C)CCN2CC1CC1,AD50,Rattus norvegicus [4],2 mg/kg
same,AD50,Rattus norvegicus [16],3.7 mg/kg
same,AD50,Rattus norvegicus [6],15 mg/kg
same,ED50,Mus musculus [17],0.8 mg/kg
same,ED50,Rattus norvegicus [7],8.1 mg/kg
same,ED50,Mus musculus [18],3.2 mg/kg
same,AD50,Rattus norvegicus [8],8.8 mg/kg
same,ED50,Rattus norvegicus [9],1.2 mg/kg
same,ED50,Mus musculus [10],7.2 mg/kg
same,ED50,Mus musculus [11],1.4 mg/kg
same,ED50,Rattus norvegicus [12],inactive
same,AD50,Rattus norvegicus [13],2.7 mg/kg
same,AD50,Rattus norvegicus [14],10 mg/kg
C[C@H]1[C@H]2Cc3ccc(O)cc3[C@]1(C)CCN2CC1CC1 [CYCLAZOCINE],AD50,Rattus norvegicus [4],0.019 mg/kg
same,AD50,Rattus norvegicus [5],0.029 mg/kg
same,ED50,Rattus norvegicus [19],0.04 mg/kg
same,ED50,Rattus norvegicus [7],3.7 mg/kg
same,AD50,Rattus norvegicus [20],4.3 mg/kg
same,AD50,Rattus norvegicus [21],3.1 mg/kg
same,ED50,Mus musculus [10],3.6 mg/kg
same,ED50,Mus musculus [11],0.04 mg/kg
same,ED50,Rattus norvegicus [12],inactive
same,AD50,Rattus norvegicus [13],0.028 mg/kg
same,AD50,Rattus norvegicus [22],4.2 mg/kg
C=CCN1CC[C@]2(C)c3cc(N)ccc3CC1[C@@H]2C,AD50,Rattus norvegicus [2],1.5 mg/kg
same,ED50,Mus musculus [1],2.5 mg/kg
CCNc1ccc2c(c1)[C@@]1(C)CCN(CC3CC3)C(C2)[C@@H]1C,ED50,Mus musculus [1],1.3 mg/kg
same,AD50,Rattus norvegicus [23],inactive
C[C@H]1C2Cc3ccc([N+](=O)[O-])cc3[C@@]1(C)CCN2CC1CC1.Cl,AD50,Rattus norvegicus [24],9.6 mg/kg
same,ED50,Mus musculus [25],24 mg/kg
CCCCNc1ccc2c(c1)[C@@]1(C)CCN(CC3CC3)C(C2)[C@@H]1C,ED50,Mus musculus [1],1 mg/kg
same,AD50,Rattus norvegicus [23],inactive
CCCN1CC[C@]2(C)c3cc(N)ccc3CC1[C@@H]2C,AD50,Rattus norvegicus [2],2 mg/kg
same,ED50,Mus musculus [1],5.6 mg/kg
CC(C)CN1CC[C@]2(C)c3cc(N)ccc3CC1[C@@H]2C,AD50,Rattus norvegicus [2],9.4 mg/kg
same,ED50,Mus musculus [1],1.5 mg/kg
